{"source": "ChEMBL document CHEMBL1152785", "about": "“Synthesis and biological evaluation of a series of novel inhibitor of Nek2/Hec1 analogues” (J Med Chem, 2009)", "key": {"MDA-MB-231": {"tested_on": "MDA-MB-231", "assay": "Cytotoxicity against human MDA-MB-231 cells after 4 days XTT assay", "type": "functional, cell-based", "conditions": "MDA-MB-231, 96 h", "how_it_was_run": "(§1)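 XTT assay with four-day drug treatment. Cells were plated one day before dosing and drug was added on day 2. XTT was read on day 5 after drug addition by absorbance at 595 nm. Absorbance was converted to percent survival against mock-treated cells to give dose-dependent cytotoxicity. Triplicate sets. HeLa, MDA-MB231 and MDA-MB468 were maintained in DMEM with 10% FBS.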"}, "MDA-MB-468": {"tested_on": "MDA-MB-468", "assay": "Cytotoxicity against human MDA-MB-468 cells after 4 days by XTT assay", "type": "functional, cell-based", "conditions": "MDA-MB-468, 96 h", "how_it_was_run": "as §1"}, "HeLa [1]": {"tested_on": "HeLa", "assay": "Cytotoxicity against human HeLa cells after 4 days by XTT assay", "type": "functional, cell-based", "conditions": "96 h", "how_it_was_run": "as §1"}, "K562": {"tested_on": "K562", "assay": "Cytotoxicity against human K562 cells after 4 days by XTT assay", "type": "functional, cell-based", "conditions": "K562, 96 h"}, "HeLa [2]": {"tested_on": "HeLa", "assay": "Anticancer activity against human HeLa cells assessed as reduction of Nek2 level at 25 uM by Western blot assay", "type": "functional, cell-based"}, "HeLa [3]": {"tested_on": "HeLa", "assay": "Anticancer activity against human HeLa cells assessed as reduction of Nek2 level at 25 uM after 8 to 11 hrs by Western blot assay", "type": "functional, cell-based"}, "[4]": {"target": "T1, Kinetochore protein NDC80 homolog (Homo sapiens) (UniProt O14777)", "T1 sequence (whole entry)": "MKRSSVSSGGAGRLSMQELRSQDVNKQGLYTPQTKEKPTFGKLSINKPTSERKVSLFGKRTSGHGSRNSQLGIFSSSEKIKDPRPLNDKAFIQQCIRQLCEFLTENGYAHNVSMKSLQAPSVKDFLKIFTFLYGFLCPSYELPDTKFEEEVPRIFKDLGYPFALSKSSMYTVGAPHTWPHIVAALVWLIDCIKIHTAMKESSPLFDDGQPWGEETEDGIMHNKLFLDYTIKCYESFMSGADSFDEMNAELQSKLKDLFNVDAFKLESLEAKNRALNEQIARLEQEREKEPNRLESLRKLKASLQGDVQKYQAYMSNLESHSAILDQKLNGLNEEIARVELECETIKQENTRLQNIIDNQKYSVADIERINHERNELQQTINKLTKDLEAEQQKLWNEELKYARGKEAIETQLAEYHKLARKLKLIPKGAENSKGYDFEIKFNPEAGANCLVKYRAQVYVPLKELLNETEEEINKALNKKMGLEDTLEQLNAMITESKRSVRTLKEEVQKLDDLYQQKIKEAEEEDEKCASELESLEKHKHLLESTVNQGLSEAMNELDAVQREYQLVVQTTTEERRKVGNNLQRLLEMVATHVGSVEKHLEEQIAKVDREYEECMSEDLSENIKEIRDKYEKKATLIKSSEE", "assay": "Inhibition of Hec1/Nek2 complex in human Hela cells assessed as mitotic abnormality with multipolar spindle configuration at 25 uM after 24 hrs by immuno-fluorescent staining", "type": "cell-based"}}, "note": "Active and inactive are the calls of the source. No cut-off for these calls is given here.", "data": [{"smiles": "Cc1ccc(-c2csc(NC(=O)c3ccccc3)n2)c(C)c1", "values": [{"measurement": "IC50", "setting": "MDA-MB-231", "result": 8.6, "unit": "µM"}, {"measurement": "IC50", "setting": "MDA-MB-468", "result": 10.5, "unit": "µM"}, {"measurement": "IC50", "setting": "HeLa [1]", "result": 8.8, "unit": "µM"}, {"measurement": "IC50", "setting": "K562", "result": 11.7, "unit": "µM"}, {"measurement": "Activity", "setting": "HeLa [2]", "result": "Active"}, {"measurement": "Activity", "setting": "HeLa [3]", "result": "Active"}, {"measurement": "Activity", "setting": "[4]", "result": "Active"}]}]}
